Measured values published in ChEMBL document CHEMBL3632558, “Synthesis, antimycobacterial and antibacterial activity of l-[(1R,2S)-2-fluorocyclopropyl]naphthyridone derivatives containing an oxime-functionalized pyrrolidine moiety” (2015).
Values after ≈ are worked out from the molar mass of the structure shown.

Assays:
Assay type in all cases: functional
[1] = tested on: Enterococcus faecalis; test: Antibacterial activity against Enterococcus faecalis 14-2 after 18 to 24 hrs
Summary of the method: (§1)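 MIC by standard NCCLS reference procedure (M100-S11); lowest concentration of compound inhibiting visible bacterial growth after incubation at 35 °C for 18–24 h, read as complete inhibition of growth. Ciprofloxacin, levofloxacin and moxifloxacin run alongside as reference agents.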

[2] = tested on: Enterococcus faecium; test: Antibacterial activity against Enterococcus faecium 14-1 after 18 to 24 hrs; summary of the method: as §1
[3] = tested on: Enterococcus faecium; test: Antibacterial activity against Enterococcus faecium 14-2 after 18 to 24 hrs; summary of the method: as §1
[4] = tested on: Enterococcus faecium; test: Antibacterial activity against Enterococcus faecium 14-5 after 18 to 24 hrs; summary of the method: as §1
[5] = tested on: Enterococcus faecium; test: Antibacterial activity against Enterococcus faecium 14-6 after 18 to 24 hrs; summary of the method: as §1
[6] = tested on: Mycobacterium tuberculosis; test: Antimycobacterial activity against Mycobacterium tuberculosis H37Rv ATCC 27294 by alamar blue assay
Summary of the method: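 Microplate Alamar Blue Assay; MIC is the lowest concentration giving ≥90% reduction in fluorescence relative to the mean of replicate bacterium-only controls. MDR strain 6133 is resistant to isoniazid and rifampicin.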

[7] = tested on: Escherichia coli; test: Antibacterial activity against Escherichia coli ATCC 25922 after 18 to 24 hrs; summary of the method: as §1
[8] = tested on: Escherichia coli; test: Antibacterial activity against ESBL-positive Escherichia coli 14-1 after 18 to 24 hrs; summary of the method: as §1
[9] = tested on: Escherichia coli; test: Antibacterial activity against ESBL-positive Escherichia coli 14-2 after 18 to 24 hrs; summary of the method: as §1
[10] = tested on: Escherichia coli; test: Antibacterial activity against Escherichia coli 14-1 after 18 to 24 hrs; summary of the method: as §1
[11] = tested on: Escherichia coli; test: Antibacterial activity against Escherichia coli 14-2 after 18 to 24 hrs; summary of the method: as §1
[12] = tested on: Klebsiella pneumoniae; test: Antibacterial activity against ESBL-positive Klebsiella pneumoniae 14-17 after 18 to 24 hrs; summary of the method: as §1
[13] = tested on: Klebsiella pneumoniae; test: Antibacterial activity against ESBL-positive Klebsiella pneumoniae 14-18 after 18 to 24 hrs; summary of the method: as §1
[14] = tested on: Klebsiella pneumoniae; test: Antibacterial activity against ESBL-positive Klebsiella pneumoniae 14-19 after 18 to 24 hrs; summary of the method: as §1
[15] = tested on: Klebsiella pneumoniae; test: Antibacterial activity against Klebsiella pneumoniae 14-1 after 18 to 24 hrs; summary of the method: as §1
[16] = tested on: Klebsiella pneumoniae; test: Antibacterial activity against Klebsiella pneumoniae 14-2 after 18 to 24 hrs; summary of the method: as §1
[17] = tested on: Klebsiella pneumoniae; test: Antibacterial activity against Klebsiella pneumoniae 14-3 after 18 to 24 hrs; summary of the method: as §1
[18] = tested on: Klebsiella pneumoniae; test: Antibacterial activity against Klebsiella pneumoniae 14-4 after 18 to 24 hrs; summary of the method: as §1
[19] = tested on: Pseudomonas aeruginosa; test: Antibacterial activity against Pseudomonas aeruginosa ATCC 27853 after 18 to 24 hrs; summary of the method: as §1
[20] = tested on: Pseudomonas aeruginosa; test: Antibacterial activity against Pseudomonas aeruginosa 14-9 after 18 to 24 hrs; summary of the method: as §1
[21] = tested on: Pseudomonas aeruginosa; test: Antibacterial activity against Pseudomonas aeruginosa 14-14 after 18 to 24 hrs; summary of the method: as §1
[22] = tested on: Pseudomonas aeruginosa; test: Antibacterial activity against Pseudomonas aeruginosa 14-15 after 18 to 24 hrs; summary of the method: as §1
[23] = tested on: Pseudomonas aeruginosa; test: Antibacterial activity against Pseudomonas aeruginosa 14-16 after 18 to 24 hrs; summary of the method: as §1
[24] = tested on: Pseudomonas aeruginosa; test: Antibacterial activity against Pseudomonas aeruginosa 14-19 after 18 to 24 hrs; summary of the method: as §1
[25] = tested on: Staphylococcus aureus; test: Antibacterial activity against Staphylococcus aureus CMCC 26003 after 18 to 24 hrs; summary of the method: as §1
[26] = tested on: Staphylococcus aureus; test: Antibacterial activity against methicillin-sensitive Staphylococcus aureus 14-1 after 18 to 24 hrs; summary of the method: as §1
[27] = tested on: Staphylococcus aureus; test: Antibacterial activity against methicillin-sensitive Staphylococcus aureus 14-2 after 18 to 24 hrs; summary of the method: as §1
[28] = tested on: Staphylococcus aureus; test: Antibacterial activity against methicillin-sensitive Staphylococcus aureus 14-3 after 18 to 24 hrs; summary of the method: as §1
[29] = tested on: Staphylococcus aureus; test: Antibacterial activity against methicillin-sensitive Staphylococcus aureus 14-4 after 18 to 24 hrs; summary of the method: as §1
[30] = tested on: Staphylococcus aureus; test: Antibacterial activity against methicillin-resistant Staphylococcus aureus 14-4 after 18 to 24 hrs
[31] = tested on: Staphylococcus aureus; test: Antibacterial activity against methicillin-resistant Staphylococcus aureus 14-5 after 18 to 24 hrs
[32] = tested on: Staphylococcus epidermidis; test: Antibacterial activity against methicillin-sensitive Staphylococcus epidermidis 14-2 after 18 to 24 hrs; summary of the method: as §1
[33] = tested on: Staphylococcus epidermidis; test: Antibacterial activity against methicillin-resistant Staphylococcus epidermidis 14-21 after 18 to 24 hrs
[34] = tested on: Staphylococcus epidermidis; test: Antibacterial activity against methicillin-resistant Staphylococcus epidermidis 14-22 after 18 to 24 hrs
[35] = tested on: Staphylococcus epidermidis; test: Antibacterial activity against methicillin-resistant Staphylococcus epidermidis 14-37 after 18 to 24 hrs
[36] = tested on: Staphylococcus epidermidis; test: Antibacterial activity against methicillin-resistant Staphylococcus epidermidis 14-39 after 18 to 24 hrs
[37] = tested on: Streptococcus pneumoniae; test: Antibacterial activity against Streptococcus pneumoniae ATCC 19615 after 18 to 24 hrs; summary of the method: as §1
[38] = tested on: Enterococcus faecalis; test: Antibacterial activity against Enterococcus faecalis 14-1 after 18 to 24 hrs; summary of the method: as §1

| Structure (SMILES) | MIC [1] [mg/L] | MIC [2] [mg/L] | MIC [3] [mg/L] | MIC [4] [mg/L] | MIC [5] [mg/L] | MIC90 [6] [mg/L] | MIC [7] [mg/L] | MIC [8] [mg/L] | MIC [9] [mg/L] | MIC [10] [mg/L] | MIC [11] [mg/L] | MIC [12] [mg/L] | MIC [13] [mg/L] | MIC [14] [mg/L] | MIC [15] [mg/L] | MIC [16] [mg/L] | MIC [17] [mg/L] | MIC [18] [mg/L] | MIC [19] [mg/L] | MIC [20] [mg/L] | other results |
| --- | --- | --- | --- | --- | --- | --- | --- | --- | --- | --- | --- | --- | --- | --- | --- | --- | --- | --- | --- | --- | --- |
| CO/N=C1\CN(c2nc3c(cc2F)c(=O)c(C(=O)O)cn3[C@@H]2C[C@@H]2F)CC1(C)N (some centres undefined) | 2 (≈ 4.91 µM) | > 128 | > 128 | > 128 | > 128 | 0.392 (≈ 0.962 µM) | 0.5 (≈ 1.23 µM) | 32 (≈ 78.6 µM) | > 128 | > 128 | > 128 | 16 (≈ 39.3 µM) | 32 (≈ 78.6 µM) | > 128 | > 128 | > 128 | > 128 | > 128 | 8 (≈ 19.6 µM) | 16 (≈ 39.3 µM) | MIC [21]: 32 mg/L (≈ 78.6 µM); MIC [22]: 32 mg/L (≈ 78.6 µM); MIC [23]: 32 mg/L (≈ 78.6 µM); MIC [24]: 32 mg/L (≈ 78.6 µM); MIC [25]: 0.25 mg/L (≈ 0.614 µM); MIC [26]: 16 mg/L (≈ 39.3 µM); MIC [27]: 0.5 mg/L (≈ 1.23 µM); MIC [28]: 0.5 mg/L (≈ 1.23 µM); MIC [29]: 0.5 mg/L (≈ 1.23 µM); MIC [30]: 128 mg/L (≈ 314 µM); MIC [31]: 128 mg/L (≈ 314 µM); MIC [32]: > 128 mg/L; MIC [33]: 128 mg/L (≈ 314 µM); MIC [34]: 32 mg/L (≈ 78.6 µM); MIC [35]: 32 mg/L (≈ 78.6 µM); MIC [36]: 64 mg/L (≈ 157 µM); MIC [37]: 0.25 mg/L (≈ 0.614 µM); MIC [38]: 128 mg/L (≈ 314 µM) |
| CCO/N=C1\CN(c2nc3c(cc2F)c(=O)c(C(=O)O)cn3[C@@H]2C[C@@H]2F)CC1(C)N (some centres undefined) | 2 (≈ 4.75 µM) | > 128 | > 128 | > 128 | > 128 | 0.42 (≈ 0.997 µM) | 1 (≈ 2.37 µM) | 32 (≈ 75.9 µM) | > 128 | > 128 | > 128 | 32 (≈ 75.9 µM) | 32 (≈ 75.9 µM) | 128 (≈ 304 µM) | 128 (≈ 304 µM) | > 128 | 128 (≈ 304 µM) | > 128 | 16 (≈ 38 µM) | 16 (≈ 38 µM) | MIC [21]: 32 mg/L (≈ 75.9 µM); MIC [22]: 32 mg/L (≈ 75.9 µM); MIC [23]: 32 mg/L (≈ 75.9 µM); MIC [24]: 64 mg/L (≈ 152 µM); MIC [25]: 0.25 mg/L (≈ 0.593 µM); MIC [26]: 64 mg/L (≈ 152 µM); MIC [27]: 0.25 mg/L (≈ 0.593 µM); MIC [28]: 0.5 mg/L (≈ 1.19 µM); MIC [29]: 1 mg/L (≈ 2.37 µM); MIC [30]: 64 mg/L (≈ 152 µM); MIC [31]: 128 mg/L (≈ 304 µM); MIC [32]: > 128 mg/L; MIC [33]: 64 mg/L (≈ 152 µM); MIC [34]: 32 mg/L (≈ 75.9 µM); MIC [35]: 32 mg/L (≈ 75.9 µM); MIC [36]: 128 mg/L (≈ 304 µM); MIC [37]: 0.25 mg/L (≈ 0.593 µM); MIC [38]: 128 mg/L (≈ 304 µM) |
| CC1(N)CN(c2nc3c(cc2F)c(=O)c(C(=O)O)cn3[C@@H]2C[C@@H]2F)C/C1=N\OCc1ccccc1 (some centres undefined) | 2 (≈ 4.14 µM) | > 128 | > 128 | > 128 | > 128 | 0.923 (≈ 1.91 µM) | 2 (≈ 4.14 µM) | 64 (≈ 132 µM) | > 128 | > 128 | > 128 | 128 (≈ 265 µM) | 128 (≈ 265 µM) | > 128 | > 128 | > 128 | > 128 | > 128 | 32 (≈ 66.2 µM) | 64 (≈ 132 µM) | MIC [21]: 64 mg/L (≈ 132 µM); MIC [22]: 64 mg/L (≈ 132 µM); MIC [23]: 64 mg/L (≈ 132 µM); MIC [24]: 64 mg/L (≈ 132 µM); MIC [25]: 0.03 mg/L (≈ 0.0621 µM); MIC [26]: 16 mg/L (≈ 33.1 µM); MIC [27]: 0.03 mg/L (≈ 0.0621 µM); MIC [28]: 0.5 mg/L (≈ 1.03 µM); MIC [29]: 1 mg/L (≈ 2.07 µM); MIC [30]: 32 mg/L (≈ 66.2 µM); MIC [31]: 64 mg/L (≈ 132 µM); MIC [32]: > 128 mg/L; MIC [33]: 64 mg/L (≈ 132 µM); MIC [34]: 32 mg/L (≈ 66.2 µM); MIC [35]: 128 mg/L (≈ 265 µM); MIC [36]: 64 mg/L (≈ 132 µM); MIC [37]: 0.5 mg/L (≈ 1.03 µM); MIC [38]: 128 mg/L (≈ 265 µM) |
